The values that follow come from ChEMBL document CHEMBL1212900, “Falcipain inhibitors: optimization studies of the 2-pyrimidinecarbonitrile lead series” (J Med Chem, 2010).

Test [1] in a line: Inhibition of Plasmodium falciparum falcipain-2 expressed in Escherichia coli. In a few lines: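 Recombinant E. coli-expressed, refolded enzyme at 0.25 nM in 100 mM sodium acetate pH 5.5, 500 μM CHAPS, 10 mM DTT, DMSO ≤1%. Substrate H-D-Val-Leu-Arg-AFC at 30 μM final. Inhibitor dilutions mixed with substrate, enzyme added last; fluorescence followed 1 h at room temperature. IC50 from percent activity versus concentration.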

A short description of test [2]: Inhibition of Plasmodium falciparum falcipain-3 expressed in Escherichia coli. In a few lines:
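Refolded recombinant enzyme from E. coli, 2 nM, in 100 mM sodium acetate pH 5.5 with 500 μM CHAPS and 10 mM DTT, DMSO up to 1%. H-D-Val-Leu-Arg-AFC at 150 μM final. Reaction started by enzyme addition; fluorescence monitored 1 h at room temperature. IC50 derived from percent activity plotted against inhibitor concentration.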

As usually defined, the IC50 is the concentration that gives 50% inhibition. Low readings indicate greater potency in that assay, high ones weaker potency in that assay. `CC(C)(C)OC(=O)NN(c1nc(C#N)ncc1Br)C1CCN(C(=O)OCc2ccccc2)CC1`: the IC50 in test [1] was determined as 2 nM; in test [2], 38 nM.
For `CC(C)CN(NC(=O)OC(C)(C)C)c1cccc(C#N)n1` the same measures were 609 nM and more than 10000 nM.
In the same order, the values of `CC(C)CN(NC(=O)c1c[nH]c(-c2ccccc2)n1)c1nc(C#N)ncc1Br` are 4 nM and 146 nM.
For `CC(C)CN(NC(=O)C1(c2ccc(Cl)cc2)CCCC1)c1nc(C#N)ncc1Br` the same measures were 12 nM and 184 nM.
For `CC(C)(C)OC(=O)NN(Cc1ccoc1)c1nc(C#N)ncc1Br`, the IC50 came out at 60 nM in test [1] and 183 nM in test [2].
`CC(C)CN(NC(=O)C1(c2ccc(Cl)cc2)CCC1)c1nc(C#N)ncc1Br`: the half-maximal inhibitory concentration (IC50) in test [1] is 12 nM; in test [2], 216 nM.
Regarding `CC(C)CN(NC(=O)c1cc2ccccc2s1)c1nc(C#N)ncc1Br`, the values for the half-maximal inhibitory concentration (IC50) in test [1] and in test [2] were 241 nM and 365 nM, respectively.
In the same order, the values of `CC(C)CN(NC(=O)c1ccc(-c2ccccc2)s1)c1nc(C#N)ncc1Br` are 6 nM and 549 nM.
For `CC(C)(C)OC(=O)NN(CC1CCC1)c1nc(C#N)ncc1Br` the same measures were 3 nM and 62 nM.
As for `CC(C)CN(NC(=O)C(C)(C)c1ccccc1)c1nc(C#N)ncc1Br`, the half-inhibitory concentration (IC50) turned out to be 18 nM in test [1] and 60 nM in test [2].
In the case of `Cc1ccc2[nH]c(C(=O)NN(CC(C)C)c3nc(C#N)ncc3Br)cc2c1`, the half-maximal inhibitory concentration (IC50) was found to be 33 nM in test [1] and 1530 nM in test [2].
For the compound `CC(C)(C)OC(=O)NN(CC1CC1)c1nc(C#N)ncc1Br`, the IC50 in test [1] stood at 7 nM; in test [2], 413 nM.
In the same order, the values of `COc1cccc2cc(C(=O)NN(CC(C)C)c3nc(C#N)ncc3Br)oc12` are 46 nM and 399 nM.
In the same order, the values of `Cc1nc(-c2ccc3c(c2)CCO3)sc1C(=O)NN(CC(C)C)c1nc(C#N)ncc1Cl` are 3 nM and 950 nM.
`CC(C)CN(NC(=O)c1cnc(-c2ccc3c(c2)CCO3)s1)c1nc(C#N)ncc1Cl`: the figures for the 50% inhibitory concentration (IC50) in test [1] and in test [2] were 2 nM and 198 nM, respectively.
Consider `CC(C)N1CCC(N(NC(=O)OC(C)(C)C)c2nc(C#N)ncc2Br)CC1`, for which the IC50 in test [1] was 902 nM; in test [2], 5240 nM.
In the same order, the values of `CC(C)CN(NC(=O)c1cc(-c2ccccc2)[nH]n1)c1nc(C#N)ncc1Br` are 3 nM and 352 nM.
In the same order, the values of `Cc1ccc2sc(C(=O)NN(CC(C)C)c3nc(C#N)ncc3Br)cc2c1` are 6 nM and 748 nM.
For `CC(C)(C)OC(=O)NN(CCC1C=CCC1)c1nc(C#N)ncc1Br` (stereo not drawn) the same measures were 12 nM and 311 nM.
`CC(C)CN(NC(=O)c1cccc2c1Cc1ccccc1-2)c1nc(C#N)ncc1Br`: the results for the IC50 in test [1] and in test [2] were 4 nM and 329 nM, respectively.
In the same order, the values of `CC(C)CN(NC(=O)Cc1c(F)cccc1F)c1nc(C#N)ncc1Br` are 0.5 nM and 8 nM.
Regarding `CC(C)CN(NC(=O)c1cccc(-c2ccccc2)c1)c1nc(C#N)ncc1Br`, the values for the IC50 in test [1] and in test [2] were 1 nM and 37 nM, respectively.
In the same order, the values of `CC(C)CN(NC(=O)c1ccc(Cc2ccccc2)cc1)c1nc(C#N)ncc1Cl` are 18 nM and 962 nM.
Turning to `CC(C)CN(NC(=O)Cc1ccc(F)cc1)c1nc(C#N)ncc1Br`, the IC50 in test [1] is 3 nM; in test [2] it was 4 nM.
For `CC(C)CN(NC(=O)c1ccc(-c2cccc(C(F)(F)F)c2)o1)c1nc(C#N)ncc1Br` the same measures were 5 nM and 97 nM.
On to `CC(C)(C)OC(=O)NN(c1nc(C#N)ncc1Br)C1CCC1`, for which the results for the half-maximal inhibitory concentration (IC50) in test [1] and in test [2] were 13 nM and 297 nM, respectively.
Consider `CC(=O)N[C@H]1CC[C@H](N(NC(=O)OC(C)(C)C)c2nc(C#N)ncc2Br)CC1`, for which the IC50 in test [1] was 7 nM; in test [2], 67 nM.
For `Cc1oc(-c2ccccc2)cc1C(=O)NN(CC(C)C)c1nc(C#N)ncc1Br` the same measures were 25 nM and 837 nM.
`CC(C)CN(NC(=O)OC(C)(C)C)c1nc(C#N)ncc1[N+](=O)[O-]`: the half-inhibitory concentration (IC50) in test [1] is 2 nM; in test [2] it was 26 nM.
For `COc1ccc2oc(C(=O)NN(CC(C)C)c3nc(C#N)ncc3Br)cc2c1` the same measures were 183 nM and 1240 nM.
In the same order, the values of `CC(C)(C)OC(=O)NN(CC1CC=CC1)c1nc(C#N)ncc1Br` are 2 nM and 35 nM.
Take `CC1CCC(N(NC(=O)OC(C)(C)C)c2nc(C#N)ncc2Br)C1` (stereo not drawn): the results for the 50% inhibitory concentration (IC50) in test [1] and in test [2] were 3 nM and 53 nM, respectively.
In the same order, the values of `Cc1nn(-c2ccccc2)nc1C(=O)NN(CC(C)C)c1nc(C#N)ncc1Br` are 676 nM and 1100 nM.
For `CC(C)CN(NC(=O)c1cccc(-c2cncnc2)c1)c1nc(C#N)ncc1Br` the same measures were less than 0.5 nM and 12 nM.
For `CC(=O)N1CCC(N(NC(=O)OC(C)(C)C)c2nc(C#N)ncc2Br)CC1` the same measures were less than 0.5 nM and 33 nM.
As for `CC(C)CN(NC(=O)C1(c2ccc(Cl)cc2)CC1)c1nc(C#N)ncc1Br`, the IC50 worked out at 15 nM in test [1] and 69 nM in test [2].
In the same order, the values of `CC1OCCC1N(NC(=O)OC(C)(C)C)c1nc(C#N)ncc1Br` (stereo not drawn) are 7 nM and 98 nM.
In the same order, the values of `CC(C)CN(NC(=O)c1ccc(-n2ccnc2)cc1)c1nc(C#N)ncc1Br` are 9 nM and 239 nM.
For `CC(C)CN(NC(=O)c1cc(-c2cccs2)on1)c1nc(C#N)ncc1Br` the same measures were 4 nM and 218 nM.
For the compound `CC(C)CN(NC(=O)c1cc2ccccc2o1)c1nc(C#N)ncc1Br`, the IC50 in test [1] was 65 nM; in test [2], 563 nM.
For `CC(C)CN(NC(=O)c1cccc(Oc2ccccc2)c1)c1nc(C#N)ncc1Br` the same measures were 4 nM and 116 nM.
As to `CC(C)CN(NC(=O)c1ccc(-c2ccccc2)nc1)c1nc(C#N)ncc1Br`, the figures for the IC50 in test [1] and in test [2] were 3 nM and 104 nM, respectively.
For `COCc1cnc(C#N)nc1N(CC(C)C)NC(=O)OC(C)(C)C` the same measures were 8400 nM and more than 10000 nM.
For `CC(C)CN(NC(=O)c1cc(-c2ccccc2)no1)c1nc(C#N)ncc1Cl` the same measures were 2 nM and 120 nM.
In the same order, the values of `CC(C)CN(NC(=O)OC(C)(C)C)c1nc(Cl)ncc1[N+](=O)[O-]` are more than 25000 nM and more than 25000 nM.
With `Cc1cnc(C#N)nc1N(CC(C)C)NC(=O)OC(C)(C)C`, the half-inhibitory concentration (IC50) in test [1] came to 40 nM; in test [2] it was 1150 nM.
In the same order, the values of `CC(C)CN(NC(=O)c1csc(-c2ccccc2)n1)c1nc(C#N)ncc1Cl` are 1.5 nM and 54 nM.
For `CC(C)(C)OC(=O)NN(CC1CCOCC1)c1nc(C#N)ncc1Br`, the IC50 came out at 8 nM in test [1] and 85 nM in test [2].
In the same order, the values of `COc1cnc(C#N)nc1N(CC(C)C)NC(=O)OC(C)(C)C` are 79 nM and 2390 nM.
In the case of `CC(C)CN(NC(=O)c1cc2ccccc2cn1)c1nc(C#N)ncc1Cl`, the concentration for half-maximal inhibition (IC50) in test [1] was 7 nM; in test [2], 333 nM.
On to `CC(C)CN(NC(=O)c1cc(-c2ccccc2)cs1)c1nc(C#N)ncc1Br`, for which the half-maximal inhibitory concentration (IC50) in test [1] turned out to be 3 nM; in test [2], 374 nM.
In the same order, the values of `Cc1nc2cc(C(=O)NN(CC(C)C)c3nc(C#N)ncc3Br)ccc2[nH]1` are 0.2 nM and 27 nM.
For `CC(C)CN(NC(=O)c1ccc(C(=O)c2ccccc2)cc1)c1nc(C#N)ncc1Br`, the IC50 in test [1] was found to be 3 nM; in test [2], 115 nM.
For `Cc1c(C(=O)NN(CC(C)C)c2nc(C#N)ncc2Br)noc1-c1ccccc1`, the IC50 is 20 nM in test [1] and 71 nM in test [2].
In the same order, the values of `CC(C)CN(NC(=O)c1cnoc1-c1ccccc1)c1nc(C#N)ncc1Cl` are 8 nM and 128 nM.
For `CC(C)CN(NC(=O)C(N)c1ccccc1)c1nc(C#N)ncc1Br` (stereo not drawn) the same measures were 7 nM and 34 nM.
Consider `COc1nc(C#N)nc(N(CC(C)C)NC(=O)OC(C)(C)C)n1`, for which the concentration for half-maximal inhibition (IC50) in test [1] came out at 12 nM; in test [2], 204 nM.
In the case of `CC(C)CN(NC(=O)c1cncc(-c2ccccc2)c1)c1nc(C#N)ncc1Cl`, the IC50 in test [1] came to 0.8 nM; in test [2], 26 nM.
On to `CC(C)(C)OC(=O)NN(CCc1ccccc1)c1nc(C#N)ncc1Br`, for which the figures for the IC50 in test [1] and in test [2] were 93 nM and 557 nM, respectively.
In the same order, the values of `COc1ccc(CC(=O)NN(CC(C)C)c2nc(C#N)ncc2Br)cc1` are 1.5 nM and 6 nM.
For `CC(C)CN(NC(=O)OC(C)(C)C)c1nc(C#N)ncc1C(F)(F)F` the same measures were 3 nM and 66 nM.
In the same order, the values of `CC(C)(C)OC(=O)NN(Cc1ccco1)c1nc(C#N)ncc1Br` are 8 nM and 140 nM.
For `CC(C)CN(NC(=O)c1cc(-c2cccs2)[nH]n1)c1nc(C#N)ncc1Cl`, the IC50 in test [1] came out at 5 nM; in test [2], 451 nM.
In the same order, the values of `Cc1c(C(=O)NN(CC(C)C)c2nc(C#N)ncc2Br)oc2cccnc12` are 2 nM and 73 nM.
For `CC(C)CN(NC(=O)OC(C)(C)C)c1cncc(C#N)n1` the same measures were 59 nM and 1670 nM.
In the same order, the values of `Cc1c(C(=O)NN(CC(C)C)c2nc(C#N)ncc2Br)oc2ccccc12` are 223 nM and 1430 nM.
In test [1], `CC(C)CN(NC(=O)OC(C)(C)C)c1nc(Cl)ncc1C#N` returned an IC50 of 4530 nM. In other words, the single-digit micromolar range.
